{"source": "paper PMC4215946", "about": "(Bioorganic & medicinal chemistry, 2013)", "key": {"CEM cells [1]": {"system": "CEM cells", "test": "Mitochondrial membrane potential", "type": "cell-based, human", "how_it_was_run": "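CEM cells grown in RPMI with 10% heat-inactivated FBS at 37 °C, 5% CO2, then given 1 µM final test compound for 6 and 8 h. Stained with JC-1 (MitoProbe) per kit protocol: red aggregates mean polarized mitochondria, green monomers mean depolarized. Green cells scored by flow cytometry, about 10,000 events per sample. Controls were 50 µM CCCP, 1% v/v DMSO and untreated cells. Triplicates, mean ± standard deviation; two-tailed paired t-test.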"}, "CEM cells [2]": {"system": "CEM cells", "test": "Annexin V/PI apoptosis/necrosis assay", "type": "cell-based, human", "conditions": "72 h", "how_it_was_run": "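CEM cells in RPMI/10% heat-inactivated FBS, 50,000 per well, rested 1 h, then dosed from DMSO dilutions; 72 h, 37 °C, 5% CO2. Collected on ice, annexin V-FITC/PI in binding buffer 15 min on ice, dark; ~10,000 events by flow. Apoptotic = early+late annexin-positive; PI-only = necrotic. Controls: untreated, 1% DMSO, 1 mM H2O2. Four wells; three independent experiments.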"}, "caspase-3": {"system": "caspase-3", "test": "Live-cell detection of intracellular caspase-3 activation", "type": "cell-based, human", "conditions": "CEM cells, 1 µM, 8 h", "how_it_was_run": "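CEM cells in RPMI with 10% heat-inactivated FBS and penicillin/streptomycin, 37 °C, 5% CO2, seeded at 50,000 per well. Exposed to 1 µM test compound (DMSO dilutions) for 8 h, then labelled with fluorogenic NucView 488 caspase-3/7 live-cell substrate. Green-positive cells counted by flow cytometry, about 10,000 events per sample. Controls were 50 µM CCCP, 1% v/v DMSO and untreated cells. Mean ± standard deviation; two-tailed paired t-test.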"}, "[3]": {"test": "Solubility observation in cell culture medium", "type": "physicochemical", "conditions": "cell culture medium (aqueous environment)"}}, "data": [{"compound": "N#CC(C#N)=NNc1cccc(Cl)c1", "note": "[CCCP, carbonyl cyanide 3-chlorophenylhydrazone, reference compound]", "values": [{"measurement": "mitochondrial depolarization (JC-1 green signal)", "setting": "CEM cells [1]; 50 µM, positive control", "result": "strongly induced mitochondrial depolarization"}]}, {"compound": "CCCCCCCCCCCC(=O)c1cc(O)c2ccccc2c1O", "note": "[Compound 3, 2-Dodecanoyl-1,4-naphthohydroquinone]", "values": [{"measurement": "apoptosis (annexin V-FITC positive cells, early + late)", "setting": "CEM cells [2]; 10 µM", "result": 95.35, "unit": "%"}, {"measurement": "mode of cell death (apoptosis vs necrosis)", "setting": "CEM cells [2]; 10 µM", "result": "preferentially induce cell death via apoptosis"}, {"measurement": "mitochondrial depolarization (JC-1 green signal)", "setting": "CEM cells [1]; 1 µM, 6 and 8 h", "result": "induced a significant increase in mitochondrial depolarization from 6 to 8 h"}, {"measurement": "caspase-3 activation", "setting": "caspase-3", "result": "has a tendency to induce cytotoxicity via caspase-3 activation"}]}, {"compound": "CCC(=O)c1cc(O)c2ccccc2c1O", "note": "[Compound 4, 2-Propanoyl-1,4-naphthohydroquinone]", "values": [{"measurement": "solubility in cell culture medium", "setting": "[3]", "result": "generated insoluble crystals when added to the cell culture medium"}]}, {"compound": "C/C=C/C(=O)c1cc(O)c2ccccc2c1O", "note": "[Compound 7, 2-Crotonyl-1,4-naphthohydroquinone]", "values": [{"measurement": "apoptosis (annexin V-FITC positive cells, early + late)", "setting": "CEM cells [2]; 50 µM", "result": 1.7, "unit": "%"}, {"measurement": "mode of cell death (apoptosis vs necrosis)", "setting": "CEM cells [2]; 50 µM", "result": "elicited a substantial amount of necrosis instead of apoptosis"}]}]}
